Sampled rows, rich in hits. Any-hit rate of the full collection: about 2.2%.
MT stabilize HCS: stabilizes microtubules in HeLa cells. HeLa tubulin immunostaining HCS, 24 h; share of cells brighter than vehicle mean+2SD. % tubulin-high responders, % at 10 µM. 0.83% of 200,000 active. AID 2205;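 active = plate Z-score above 3 for both tubulin-high and condensed-nucleus cell shares, with cell loss under 80%, at 10 µM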;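 note: anti alpha tubulin signal scored within the nucleus-defined area of each cell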
APP transl inh: APP translation inhibition. inhibition, % at 2 µM. 0.82% of 190,000 active. SH-SY5Y APP 5'UTR-luciferase reporter, luminescence. AID 1285;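 active = inhibition above a set limit, derived from the sample mean plus 3 SD, cut at about 45% in these data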
IEC-6 cytotox: counter-screen for KLF5 inhibitors: cytotoxicity in IEC-6 cells; AID 1825; inhibition, % at 5 µM; IEC-6 cytotoxicity, luminescence viability; 0.78% of 290,000 active;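 note: 0% = plate median of test compound wells and 100% = cytotoxic reference compound wells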
BaF3 parental: parental Ba/F3 viability inhibition as JAK2V617F counter-screen. CellTiter-Glo ATP luminescence. 1.1% of 220,000 active. inhibition, % at 5.6 µM;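 active = inhibition above a per-campaign cutoff, the mean inhibition of all tested compounds plus 3 SD, cut at about 27% in these data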;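 note: 0% = DMSO wells and 100% = JAK Inhibitor I control wells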
bCat nuc transl: modulators of beta-catenin nuclear translocation. HeLa beta-catenin nuclear translocation, immunofluorescence imaging. nuclear translocation activity, % at 5 µM. 0.3% of 190,000 active. AID 1665;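 active = nuclear translocation activity above 50% at 5 µM, with a well cell count of 50 or more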;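 note: per-cell ratio of nuclear to cytoplasmic median beta-catenin stain intensity; plate controls were DMSO negative control for no effect and GSK-3 inhibitor IX positive control for full effect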
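Test system: HeLa cells, endogenous beta-catenin; Compound: single 5 µM dose plus 0.02–20 µM confirmation series; Times: compound exposure 24 h at 37°C; Signal: fluorescence imaging of beta-catenin antibody stain plus DAPI; Read-out: % activation, nuclear-to-cytoplasmic median beta-catenin signal ratio per cell.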
Ba/F3 V617F tox: lowers viability of Ba/F3 cells expressing EpoR and JAK2V617F; ATP luminescence; 1.1% of 220,000 active; inhibition, % at 5.6 µM; AID 1446;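 active = inhibition above the campaign mean plus 3 SD over all tested compounds, cut at about 24% in these data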;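 note: cytokine-independent growth of Ba/F3 cells driven by EpoR plus mutant JAK2; 0% = DMSO-treated cells and 100% = JAK inhibitor I control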
IEC-6 tox confirm: IEC-6 cytotoxicity, confirmation assay | inhibition, % at 5 µM | shares compounds with IEC-6 cytotox | 63% of 1,900 active | IEC-6 rat intestinal epithelial viability, luminescence | AID 1907;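 note: 0% = vehicle and 100% = reference cytotoxic drug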
The depositor's hits bear a star; nt = no result given. Cut-off read from the data, not from the text of the source, unless noted: active = inhibition above about 22%; inactive = the rest.

SMILES | MT stabilize HCS | APP transl inh | IEC-6 cytotox | BaF3 parental | bCat nuc transl | Ba/F3 V617F tox | IEC-6 tox confirm
COc1cc2ncnc(Nc3cccc(Cl)c3)c2cc1OC | nt | nt | 21 | -1 | -2 | 2 | nt
NS(=O)(=O)c1ccc(N=Nc2c(O)ccc3ccccc23)cc1 | 4 | 9 | 4 | 9 | 1 | 2 | nt
Nc1nc(-c2ccccc2)cc(N2CCCCC2)n1 | 14* | 94* | 82* | 77* | 56* | 70* | 59*
C/C(=N\NC(=O)c1c([N+](=O)[O-])c(C)nn1C)c1ccc(NC(=O)c2ccc(C)o2)cc1 | nt | nt | -3 | nt | nt | nt | nt
Cc1ccc(C(=O)C[n+]2ccc3ccccc3c2)cc1 | 4 | -9 | 13 | 22 | -1 | 8 | nt
C/C(=N\NC(=O)c1nnn(-c2nonc2N)c1CSc1ccc(Cl)cc1)c1ccco1 | nt | nt | 3 | nt | nt | nt | nt
COc1ccc(-c2c(C#N)c(N)nc3c2CCc2ccccc2-3)cc1OC | 34* | 19 | 34* | 10 | nt | 22 | 24*
O=Nc1c(-c2c(O)[nH]c3cc(Br)ccc23)[nH]c2ccccc12 | nt | nt | 23* | nt | nt | nt | 3
COc1cc(NC(=O)c2cc(-c3ccccc3Cl)on2)cc(OC)c1OC | nt | nt | 55* | nt | nt | nt | 33*
Cc1cccc2c(C(=O)N3CCCCC3)cc(-c3ccccc3)nc12 | nt | nt | -3 | nt | nt | nt | nt
CC(C)(C)c1ccc(C(=O)NCCNC(=O)c2ccco2)cc1 | nt | nt | 4 | nt | nt | nt | nt
Nc1nc(Nc2ccccc2)nc2ccccc12 | 1 | -155 | 22* | 15 | -3 | 11 | 15
CCCc1[nH]n(-c2ccc(F)cc2)c(=O)c1C=NCC1CCCO1 (stereo not given) | 3 | 18 | -8 | 0 | -2 | -2 | nt
O=C(Nc1cccc(NC(=O)c2ccc([N+](=O)[O-])o2)c1)c1ccco1 | nt | nt | 99* | nt | nt | nt | 35*
O=C(CSc1ccc(Br)cc1)Nc1ccccc1Oc1ccccc1 | 4 | 1 | 3 | 7 | 1 | 0 | nt
O=C(NC12CC3CC(CC(C3)C1)C2)c1ccc([N+](=O)[O-])o1 | nt | nt | 66* | nt | nt | nt | 25*
COc1ccc(C2/C(=C(/O)c3ccc4c(c3)CC(C)O4)C(=O)C(=O)N2CCCN2CCOCC2)cc1 (stereo not given) | nt | nt | -4 | nt | nt | nt | nt
CC(Sc1nc(N)cc(=O)[nH]1)C(=O)Nc1nc2c(s1)CCCC2 (stereo not given) | nt | nt | 0 | nt | nt | nt | nt
O=C(/C=C/c1cc[n+](CC(=O)c2ccc3cccc4c3c2CC4)cc1)c1ccc2cccc3c2c1CC3 | nt | nt | 4 | 4 | -2 | -2 | nt
CCC1CCCCN1CCCNC(=O)C1CCN(Cc2nc(-c3ccc(Cl)cc3)oc2C)CC1 (stereo not given) | nt | nt | 47* | nt | nt | nt | 70*
CCCCCCCCCn1c2c(c(=N)c3c1CCC3)CCC2 | 4 | 18 | 44* | 91* | -5 | 98* | 50*
COc1ccccc1C(=O)Nc1ccccc1N1CCN(C(=O)c2ccc(Cl)cc2)CC1 | nt | nt | -15 | nt | nt | nt | nt
O=C(c1cccnc1)N1CCN(c2ccccc2Cl)CC1 | nt | nt | -3 | 0 | 1 | 0 | nt
NC(=S)N=Nc1c(O)[nH]c2ccccc12 | 4 | 11 | 0 | 4 | -4 | 1 | nt
O=C(Nc1ccccc1Cl)c1ccc([N+](=O)[O-])o1 | nt | nt | 47* | nt | nt | nt | 21
SMILES | MT stabilize HCS | APP transl inh | IEC-6 cytotox | BaF3 parental | bCat nuc transl | Ba/F3 V617F tox | IEC-6 tox confirm
CCn1cc(C(=O)N2CCN(c3ccc(OC)cc3)CC2)c2cc(OC)c(OC)cc2c1=O | 3 | -8 | -1 | 2 | -2 | -5 | nt
CN1Cc2cc(C(=O)c3cc(Cl)cc(CSc4ncccn4)c3O)cnc2NC1=O | 20* | 96* | 73* | 75* | 67* | 71* | 66*
COC(=O)c1sc(NC(=O)c2ccc([N+](=O)[O-])o2)c(C#N)c1C | nt | nt | 22* | 2 | 4 | 1 | 26*
COC(=O)c1ccc(Nc2cc(C)nc3ccccc23)cc1 | nt | nt | 23* | 0 | 79* | 6 | 27*
O=C(Nc1ccccc1N1CCOCC1)c1cccc(NS(=O)(=O)c2ccc(F)c(F)c2)c1 | 3 | -5 | -1 | 8 | -6 | 2 | nt
O=C(N/N=C/c1c[nH]c2ccccc12)c1[nH]c2ccc(Br)cc2c1-c1ccccc1 | 8 | 92* | 82* | 68* | 8 | 76* | 63*
COc1cc(OC)cc(C(=O)c2c(C)c(C#N)c3ccccn23)c1 | nt | nt | 52* | nt | nt | nt | 18
CC(=O)Nc1ccc(NC(=O)CSc2nc(N)c(NC(=O)c3ccccc3F)c(=O)[nH]2)cc1 | nt | nt | 6 | nt | nt | nt | nt
NNC(=O)/C(=C\c1ccco1)NC(=O)c1ccco1 | nt | nt | 70* | nt | nt | nt | 7
COc1ccccc1-c1cc(C(=O)Nc2cccnc2)no1 | 24* | 96* | 58* | 57* | 70* | 75* | 39*
CCCOc1ccc(CSC(=N)N)cc1C(=O)OC | nt | nt | -1 | 0 | 0 | 0 | nt
Cc1c(NC(=O)c2ccc3c(c2)OCO3)cccc1-c1nc2ccccc2o1 | 3 | 10 | -5 | 0 | -3 | 0 | nt
COc1cc(OC)c(NC(=O)N2CCOCC2)cc1Cl | nt | nt | -5 | nt | nt | nt | nt
O=C1C(=O)N(C/C=C/c2ccccc2)c2ccccc21 | nt | nt | 89* | nt | nt | nt | 65*
COc1ccc(Nc2nc(N)c(C(=O)c3ccc(OC)cc3)s2)cc1 | nt | nt | 66* | nt | nt | nt | 50*
CCOc1ccc(N(CC(=O)Nc2ccccc2OC)S(=O)(=O)c2ccccc2)cc1 | nt | nt | 78* | nt | nt | nt | 53*
O=C1NC(c2ccc(Br)cc2)Nc2ccccc21 (stereo not given) | nt | nt | 33* | nt | nt | nt | 33*
c1ccc(CNc2ncnc3c2cnn3Cc2ccccc2)cc1 | 44* | 2 | 27* | 33* | 0 | 27* | 35*
O=[N+]([O-])c1ccc(-c2nnc(S)n2-c2ccccc2)cc1 | nt | nt | -2 | nt | nt | nt | nt
O=C(O)c1ccccc1N=Cc1c(O)n(-c2nccs2)c(=O)c2ccccc12 | nt | nt | 3 | 2 | 0 | 17 | nt
Cc1cc(=O)oc2c3c(cc(OCC(=O)N[C@@H](CC(C)C)C(=O)O)c12)OC(C)(C)CC3 | nt | nt | 1 | nt | nt | nt | nt
COc1cccc2sc(Nc3nnc(-c4cccs4)o3)nc12 | 2 | -71 | 69* | 10 | 2 | 11 | 59*
CCOc1ncccc1C(=O)N1CCN(c2cccc(C)c2C)CC1 | 11* | 95* | 86* | 81* | 186* | 81* | 54*
CC(/C=C/c1ccccc1)=N\NC(=O)c1cc(C)nc2ccccc12 | nt | nt | 40* | 52* | 0 | 33* | 5
COc1cccc(C2NC(=S)NC(C)=C2C(=O)c2ccccc2)c1OC (stereo not given) | 24* | 78* | 68* | 78* | 132* | 84* | 50*
COc1cccc(/C=N/Nc2ccnc(=O)[nH]2)c1O | nt | nt | 97* | nt | nt | nt | 24*
CN1CCN(c2ccc([N+](=O)[O-])cc2C(=O)N2CCCCC2)CC1 | 4 | -11 | -4 | 3 | -4 | -2 | nt

Assay outcomes deposited in PubChem by several laboratories.
